# A selection: hits, their analogues and other compounds. The true share with any hit is near 2.5%.
# dFosB activator – activators of mouse delta FosB homodimer | activation, % at 25 µM | hit rate 0.99% among 340,000 | purified delta FosB, TAMRA-CDK5 oligo fluorescence polarization; percent of positive-control signal above neutral wells | P13346;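 active means mean activation above about 17%, with every replicate also reaching it, limit read from the data, passing the limit was not always enough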
# IMP-1 inhibitor – blocks Pseudomonas aeruginosa IMP-1 metallo-beta-lactamase; purified IMP-1, nitrocefin hydrolysis, epi-absorbance fluorescence; inhibition, % at 5.6 µM; hit rate 0.45% among 290,000;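 active means inhibition above the mean plus 3 SD of all compounds in the same screening run, cut at about 4.5% in these data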
#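 System: Purified IMP-1 | Read-out basis: Percent enzyme inhibition | Controls: IMP-1 with DMSO as 0%, enzyme-free DMSO as 100% | Replicates: One well per compound | Doses: 5.6 µM nominal single concentration | Detection: Epi-absorbance fluorescence, 480 nm excitation, 530 nm emission | Incubation: 25 °C, 15 min preincubation, 25 min reaction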
# VIM-2 inhibitor – inhibitors of Pseudomonas aeruginosa VIM-2 metallo-beta-lactamase. purified VIM-2, nitrocefin hydrolysis, epi-absorbance fluorescence. inhibition, % at 5.6 µM. hit rate 0.89% among 290,000. AID 1527;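 active means inhibition above the mean of all tested compounds plus 3 SD, cutoff set per screening run, cut at about 7.5% in these data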;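 further: red hydrolysis product quenches plate fluorescence so inhibitors raise well fluorescence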
# m5-HT2A agonist – mouse HTR2A agonism via beta-arrestin recruitment; P35363; CHO-K1 mHTR2A beta-arrestin complementation, luminescence; percent of 30 µM serotonin response; activation, % at 7.6 µM; hit rate 0.66% among 360,000;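 active means activation above a run cutoff, the mean activation of all tested compounds plus 3 SD, cut at about 14% in these data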
# MOR ag counter – OPRM1 agonism in mouse HTR2A counterscreen; AID 624380; activation, % at 9.3 µM; shares compounds with m5-HT2A agonist; hit rate 5.3% among 2,300; U2OS OPRM1 beta-arrestin PathHunter, luminescence; DMSO 0%, DAMGO 9.3 µM 100%;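 active means mean activation above the mean of DMSO-only wells plus 3 SD, cut at about 0.5% in these data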
# Target sequence (P35372 whole entry, looked up): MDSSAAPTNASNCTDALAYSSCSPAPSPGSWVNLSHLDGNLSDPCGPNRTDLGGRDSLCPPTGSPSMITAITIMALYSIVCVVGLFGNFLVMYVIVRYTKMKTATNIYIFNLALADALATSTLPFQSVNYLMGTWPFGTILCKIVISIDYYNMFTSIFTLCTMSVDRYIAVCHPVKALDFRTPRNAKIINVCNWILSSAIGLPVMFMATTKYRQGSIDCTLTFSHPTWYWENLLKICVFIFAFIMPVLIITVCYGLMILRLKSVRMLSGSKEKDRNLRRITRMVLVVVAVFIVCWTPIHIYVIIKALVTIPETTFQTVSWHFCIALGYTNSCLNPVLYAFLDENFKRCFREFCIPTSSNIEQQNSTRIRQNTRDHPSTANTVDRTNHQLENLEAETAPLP
# HTR2A ag conf – mouse HTR2A agonism confirmed; shares compounds with m5-HT2A agonist; CHO-K1 PathHunter beta-arrestin recruitment, luminescence; DMSO 0%, 30 µM serotonin 100%; activation, % at 7.6 µM; hit rate 19% among 2,300;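 active means mean activation across triplicates above the hit threshold derived in the original primary screen, cut at about 15% in these data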
# Hits are given with their value; - = inactive; . = not tested or not shown.
SMILES,dFosB activator,IMP-1 inhibitor,VIM-2 inhibitor,m5-HT2A agonist,MOR ag counter,HTR2A ag conf
COc1cc(NC(=O)NS(=O)(=O)c2ccc(C)cc2)cc(OC)c1,-,-,-,-,.,.
Cc1ccc(OCc2cc(C(=O)N(C)CCc3nc4ccccc4[nH]3)no2)cc1C,-,-,-,-,.,.
O=C1N/C(=N/O)S/C1=C/c1cccc([N+](=O)[O-])c1,-,-,-,-,.,.
O=C(N/N=C/c1ccccc1Cl)C1CC1,-,-,-,15,-,-
CCOC(=O)[C@H]1[C@H]2COc3ccc(Cl)cc3[C@@H]2N2C(=O)c3ccc(C)cc3NC(=O)[C@@]12C,-,.,.,15,-,-
COc1cc2[nH]c(=S)n(Cc3cccs3)c(=O)c2cc1OC,19.4,-,-,19.1,-,-
CCOC(=O)C1CCCN(S(=O)(=O)c2ccc(OC)cc2)C1 (stereo not drawn),-,-,-,24,-,-
CCOc1cc(CN2CCN(c3ncccn3)CC2)ccc1OC,-,-,-,22,-,50
O=C(NCCc1ccccc1)/C(=C\c1ccccc1)NC(=O)c1ccco1,-,-,-,-,.,.
COc1ccc(-c2csc(NC(=O)Nc3ccccc3)n2)cc1,-,-,-,19,-,-
COCCc1ccc(OC2(C)CCN(Cc3cccn3-c3nccs3)C2)cc1 (stereo not drawn),.,.,.,-,.,.
Cc1ccc(C(=O)c2nc(C(=O)NCCO)nc3ccccc23)cc1,-,.,.,16,-,-
CCOC(=O)c1c(C)[nH]c(C(=O)OC(C)C(=O)Nc2ccc(C)cc2)c1C (stereo not drawn),.,.,.,-,.,.
CC1(C)CC(NC(=O)c2ccccc2NS(=O)(=O)c2ccc(Br)cc2)CC(C)(C)N1,-,.,.,-,.,.
CCN1CCN(CCCNC(=O)c2ccc3c(c2)NC(=O)/C(=C\c2cccc(C)c2)S3)CC1,-,-,-,-,.,.
CC1(C)C(=O)Nc2ccccc2N1C(=O)COc1cc(Cl)ccc1Cl,-,.,.,-,.,.
COc1ccccc1Sc1nc(-c2ccccn2)ncc1OC,-,-,-,-,.,.
Cc1ccc(Cn2c(CCC(=O)O)nc3ncccc3c2=O)cc1,-,-,-,-,.,.
C#CCOCCOCCOCCNc1nc(N2CCN(C(=O)[C@H](CCCCN)n3cc(CCCC)nn3)CC2)nc(N2CCN(C(=O)[C@H](CCCCN)n3cc(CCC(=O)O)nn3)CC2)n1,-,.,.,-,.,.
Cc1cccc(OCCCC(=O)Nc2ccc(S(=O)(=O)Nc3nccs3)cc2)c1C,-,-,-,-,.,.
CNC[C@H](O)c1cccc(O)c1,-,-,-,17.1,-,46.7
Cc1ccc(C(=O)N/C(=C/c2ccc(-c3cccc([N+](=O)[O-])c3)o2)C(=O)NC(C)C)cc1,-,-,-,21,-,-
CCc1cc(=O)oc2cc(C)cc(OCC(=O)NCc3cccnc3)c12,-,-,-,-,.,.
Cc1ccc(S(=O)Cc2ccc(C(=O)N3CCN(C(=O)c4ccco4)CC3)o2)cc1 (stereo not drawn),-,-,-,-,.,.
COC(=O)[C@H]1C[C@@]2(O)CN(S(=O)(=O)c3ccc(C)cc3)C[C@@]2(OC(=O)NCc2ccccc2F)C[C@H]1C(=O)OC,.,.,.,19.4,-,-
SMILES,dFosB activator,IMP-1 inhibitor,VIM-2 inhibitor,m5-HT2A agonist,MOR ag counter,HTR2A ag conf
Cc1ccc(NC(C(=O)c2ccccc2)c2ccccc2)cc1 (stereo not drawn),-,.,.,-,.,.
Cc1cccc(C(=O)Nc2ccc(C(=O)N/N=C/c3cccnc3)cc2)c1,-,-,-,-,.,.
CCc1c(C)nc(N2CCN(c3ccccc3F)CC2)[nH]c1=O,-,-,-,20,0.9,-
C=CCn1c(SCC(=O)c2ccc(Cl)cc2)nnc1-c1ccc2c(c1)OCO2,-,-,-,32.1,-,-
Cc1c(Cl)sn(-c2ccc(Cl)cc2)c1=O,-,-,-,17,3.3,-
CCCN1CCN(CCCNC(=O)c2cc3c(=O)[nH]c4ccc(C)cc4c3s2)CC1,-,-,-,-,.,.
CC(=O)N1CCN(C(=O)c2cccc(S(=O)(=O)N3CCN(c4ccccc4)CC3)c2)CC1,-,.,.,-,.,.
O=C(CN1CCN(c2ccccn2)CC1)Nc1cccc(S(=O)(=O)N2CCCC2)c1,-,-,-,19,-,69
COc1ccc(-c2noc(N3CCC(C(=O)NC(C)c4ccccc4)CC3)n2)cc1 (stereo not drawn),-,-,-,-,.,.
C=C(C)c1cccc(C(C)(C)NC(=O)Nc2ncccn2)c1,-,-,-,-,.,.
COc1ccc(OC)c(NC(=O)CSc2nc3[nH]c(=O)[nH]c(=O)c3s2)c1,-,.,.,18,-,-
O=C(O)CSc1cnc2ccccc2n1,-,-,-,18.0,-,-
Cc1ccccc1NC(=O)Cc1nc(COC(=O)CCNS(=O)(=O)c2ccccc2)cs1,-,.,.,-,.,.
COc1ccc(NC(=O)C2CC(=O)N(c3ccccc3C)C2)c(OC)c1 (stereo not drawn),-,-,-,15,-,-
COc1cccc(C=Nc2ccc3c(c2)CCC3)c1O,-,-,-,15,-,-
COC(=O)C[C@@H]1CC[C@@H](NS(=O)(=O)c2cccc(OC)c2)[C@@H](CO)O1,.,.,.,-,.,.
COc1ccc(CNC(=O)C2CCN(S(=O)(=O)c3cccc4nonc34)CC2)cc1,-,-,-,-,.,.
CC1Cc2ccccc2C(CCc2ccccc2)=N1 (stereo not drawn),-,-,-,-,.,.
COc1cc(CCCN2C(N)=NC[C@@H]2Cc2ccccc2)cc(OC)c1OC,-,.,.,15.6,-,-
COc1cccc(C2/C(=C(/O)c3ccccc3)C(=O)C(=O)N2Cc2ccco2)c1 (stereo not drawn),-,-,-,-,.,.
CCOC(=O)N1CCN(C(=O)CSc2ccc(C(F)(F)F)cc2[N+](=O)[O-])CC1,-,-,-,-,.,.
COc1cccc(CN2CCN(c3ncccn3)CC2)c1OC,-,-,-,25,-,81
Cc1[nH]c(C)c(S(=O)(=O)N2c3ccccc3CC2C)c1C(=O)N1CCCCC1 (stereo not drawn),-,-,-,-,.,.
C[N+](=O)C1C(=O)Nc2ccccc21 (stereo not drawn),.,.,.,-,.,.
CCCCOc1ccc(S(=O)(=O)NC(=O)C2(C)CCN2C(=O)CCc2ccccc2)cc1 (stereo not drawn),.,.,.,17,-,-
COc1ccc(N=C2C(=Nc3ccc(OC)cc3)N(c3ccc(OC)cc3)C(=S)N2c2ccccc2)cc1,-,-,-,16,-,-
Clc1ccc(/C=N/NC2=Nc3cccc4cccc2c34)cc1,-,-,-,15,-,-

# Screening data: PubChem BioAssay, several laboratories
